COUP-TFII inh = NR2F2 transcriptional activity inhibitors, primary screen, cell-based, luciferase reporter, HEK293T, luminescence; COUP transcription factor 2 (Homo sapiens), P24468; actives 0.7% (n = 370,000); inhibition, % at 8.6 µM; HEK293T NGFI-A luciferase reporter;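 active = inhibition above a per-plate cutoff, mean inhibition of test wells between control levels plus 3 SD, cut at about 38% in these data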;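 note: cells cotransfected with COUP-TFII expression vector driving the NGFI-A reporter; 0% = median of COUP-TF2 test wells and 100% = reporter-only cells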
Target sequence (P24468 whole entry, looked up): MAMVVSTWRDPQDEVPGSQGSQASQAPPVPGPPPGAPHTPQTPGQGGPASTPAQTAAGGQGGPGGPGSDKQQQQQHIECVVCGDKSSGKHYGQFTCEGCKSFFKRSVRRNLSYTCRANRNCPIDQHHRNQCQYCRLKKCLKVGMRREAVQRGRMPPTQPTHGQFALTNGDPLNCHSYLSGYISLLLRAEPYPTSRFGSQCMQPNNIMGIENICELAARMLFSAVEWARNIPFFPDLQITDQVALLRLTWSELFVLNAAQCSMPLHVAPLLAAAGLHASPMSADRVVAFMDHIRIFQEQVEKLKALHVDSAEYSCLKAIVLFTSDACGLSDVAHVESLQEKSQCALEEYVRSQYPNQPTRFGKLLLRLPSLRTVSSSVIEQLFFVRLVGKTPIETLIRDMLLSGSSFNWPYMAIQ
CHT allo act = CHT positive allosteric modulators, primary screen, cell-based, membrane potential dye, choline EC20 | High affinity choline transporter 1 (Homo sapiens), Q9GZV3 | CHT-expressing cells; active compounds read high; LV-AA mutant CHT in HEK293 cells | B-score at 10 µM | actives 0.49% (n = 310,000) | AID 488977, 2010;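 active = initial fluorescence not abnormally high and integrated response B-score, plate-corrected, over 3 SD above library mean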
NR2E3 ag-1 = NR2E3 agonists in two-hybrid cells, primary screen, cell-based, luminescence, CHO-S, Gal4-NCOR/VP16-NR2E3. actives 0.35% (n = 360,000). luciferase. Photoreceptor-specific nuclear receptor (Homo sapiens), Q9Y5X4. inhibition of corepressor binding, % at 3.98 µM;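 active = inhibition above the mean of all tested compounds plus 3 SD, cut at about 70% in these data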;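 note: 0% = DMSO with NR2E3 transfected cells and 100% = cells lacking NR2E3 construct; higher means lower luciferase signal from less NR2E3 corepressor binding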
CHT block = inhibitors of human choline transporter CHT. B-score at 10 µM. High affinity choline transporter 1 (Homo sapiens), Q9GZV3. CHT-expressing cells, membrane potential dye, choline response; active compounds read low. actives 0.86% (n = 310,000). AID 488975, 2010;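 active = B-score over 3 SD under the library average, and starting fluorescence ratio not unusually high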;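 note: choline stimulus applied at its EC90 after an EC20 pre-addition; B-score computed on integrated fluorescence ratio after choline addition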
NR2E3 ag-2 = inhibitors of NR2E3-RetCOR corepressor binding, primary screen, NR2E3 agonist project, biochemical, TR-FRET, GST-NR2E3, biotin-RetCOR; inhibition of corepressor binding, % at 4.78 µM; 1536-well; AID 2300, 2010; actives 0.12% (n = 320,000);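 active = percent inhibition above the cutoff of mean plus 3 SD of all tested compounds, set per screening campaign, cut at about 20% in these data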;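 note: 0% = DMSO wells and 100% = biotin wells as full block of FRET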
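Material – GST-tagged NR2E3 plus biotinylated RetCOR corepressor · Quantity – NR2E3 fusion 1.35 nM · Times – 5 h incubation at 4 °C · Medium – pH 7.5 Tris-based buffer · Technique – TR-FRET, Eu(K)-anti-GST donor, streptavidin-D2 acceptor, ex 340, em 617/671 nm · Benchmarks – high control biotin, low control 0.6% DMSO · Format – 1536-well plates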
GalR3 antagonist = GalR3 antagonists in HEK293 cells, primary screen, cell-based, fluorescence readout | HEK293 GalR3-CNG cAMP membrane potential fluorescence; galR3 body fused to GalR1 C-terminus | AID 651719, 2012 | Galanin receptor type 3 (Homo sapiens), O60755 | inhibition, % at 3 µM | actives 0.44% (n = 360,000);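 active = inhibition above the screen-wide average plus 3 SD, cut at about 13% in these data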;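 note: forskolin and galanin both at EC90 stimulate the cells; cAMP rise reported by CNG channel membrane potential dye signal; 0% = forskolin plus galanin with DMSO and 100% = forskolin alone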
Target sequence (O60755 1-299 limits assumed): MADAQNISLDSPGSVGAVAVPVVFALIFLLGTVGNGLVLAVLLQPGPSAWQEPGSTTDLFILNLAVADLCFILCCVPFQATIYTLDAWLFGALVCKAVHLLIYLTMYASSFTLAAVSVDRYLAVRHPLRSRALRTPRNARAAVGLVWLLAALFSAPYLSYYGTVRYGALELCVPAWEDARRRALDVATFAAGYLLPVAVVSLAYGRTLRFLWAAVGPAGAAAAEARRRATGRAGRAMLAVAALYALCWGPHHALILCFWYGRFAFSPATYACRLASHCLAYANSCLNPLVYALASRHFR
NR2E3 ag confirm = NR2E3 agonist confirmation in cells, cell-based, luminescence, CHO-S two-hybrid. shares compounds with NR2E3 ag-1. CHO-S mammalian two-hybrid NR2E3-NCOR, luciferase luminescence. inhibition, % at 3.98 µM. actives 51% (n = 2,300);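 active = average inhibition above a cutoff equal to the mean inhibition of all tested compounds plus one SD, cut at about 70% in these data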;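 note: 0% = DMSO in NR2E3 cells and 100% = DMSO in cells lacking NR2E3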
GAL4-VP16 luc = GAL4-VP16 reporter modulators, confirmation, counter-screen for NR2E3 agonist project, cell-based, luminescence, CHO-S, high throughput; AID 624379, 2012; shares compounds with NR2E3 ag-1; CHO-S GAL4-VP16 luciferase reporter; actives 29% (n = 2,300); inhibition, % at 3.98 µM;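 active = mean inhibition above a cutoff equal to the average over all tested compounds plus one standard deviation, cut at about 70% in these data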;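 note: luciferase from a UAS reporter driven by GAL4-VP16 transactivation; 0% = DMSO with VP16-transfected cells and 100% = DMSO with cells lacking VP16; higher means less reporter light so more repression of VP16 activity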
GalR3 antag conf = GalR3 antagonist hit confirmation, cell-based, fluorescence, triplicate; HEK293 GalR3 CNG cAMP biosensor, membrane potential fluorescence; galR3 fused to GalR1 carboxy tail; challenged with forskolin and galanin at EC90; inhibition, % at 3 µM; actives 59% (n = 1,600); shares compounds with GalR3 antagonist;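 active = inhibition above the primary screen's cutoff, the mean inhibition of all screened compounds plus 3 SD, cut at about 13% in these data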;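 note: 0% = forskolin plus galanin and 100% = forskolin alone with DMSO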
CNG parental = nonspecific cAMP agonists in parental HEK-CNG cells, counter-screen for GalR3 antagonist project, cell-based, fluorescence, high throughput; activation, % at 3 µM; shares compounds with GalR3 antagonist; actives 10% (n = 1,600); HEK293-CNG parental cells, cAMP membrane potential fluorescence; normalised: DMSO wells 0%, forskolin wells 100%; in the data active = activation above about 1.3%
Gal4-VP16 ctr = Gal4-VP16 luciferase reporter inhibitors, counter-screen for COUP-TFII antagonist project, cell-based, luminescence, HEK293. shares compounds with COUP-TFII inh. inhibition, % at 8.5 µM. actives 25% (n = 2,500). AID 687007, 2013; in the data active = inhibition above about 13%
COUP-TFII conf = NR2F2 transcriptional activity inhibitors, confirmation, cell-based, luciferase reporter, HEK293, triplicate; shares compounds with COUP-TFII inh; HEK293 NGFI-A luciferase reporter, luminescence; inhibition, % at 8.5 µM; actives 45% (n = 2,500);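 active = mean inhibition over three repeats above a set limit taken from the earlier primary screen, cut at about 38% in these data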;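 note: 100% = cells given the luciferase reporter alone without the COUP-TF2 vector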
* marks the source's active call; other numbers are inactive results. Sampled rows, rich in hits. Any-hit rate of the full collection: about 2.3%.

Screening Cc1cc(Cl)ccc1OCC(=O)N/N=C/c1ccc[nH]1 returned COUP-TFII inh 21.5.
`CCOC(=O)CC[C@@H]1CC[C@]2(CCCN(S(=O)(=O)C3CCCCC3)C2)O1` gave COUP-TFII inh -6.2.
Cc1ccc(S(=O)(=O)N(C)C)cc1NC(=O)C(C)N(C)Cc1sccc1C (stereo not given) was read as COUP-TFII inh 29.3, CHT allo act inactive, NR2E3 ag-1 60.1, CHT block inactive, NR2E3 ag-2 0.2, GalR3 antagonist -3.7, NR2E3 ag confirm 36.8 and GAL4-VP16 luc 30.7.
CCCCCCCCCC[n+]1cccc2c3ccccc3ccc21 was read as COUP-TFII inh 82.9*, NR2E3 ag-1 95.7*, GalR3 antagonist 49.8*, NR2E3 ag confirm 99.6*, GAL4-VP16 luc 93.6*, GalR3 antag conf 50.6*, CNG parental 8.2*, Gal4-VP16 ctr 19.6* and COUP-TFII conf 81.6*.
Screening CCCCNS(=O)(=O)/C=C/c1ccccc1CNC(=O)OC(C)(C)C returned COUP-TFII inh -11.1.
For O=C(Nc1cc(S(=O)(=O)N2CCCCC2)ccc1Cl)c1ccccc1NS(=O)(=O)c1ccc(F)cc1 the results were COUP-TFII inh 47.4*, CHT allo act inactive, NR2E3 ag-1 95.9*, CHT block inactive, NR2E3 ag-2 -0.1, GalR3 antagonist -4.0, NR2E3 ag confirm 99.1*, GAL4-VP16 luc 85.3*, Gal4-VP16 ctr -0.2 and COUP-TFII conf 22.0.
CN(C)c1ccc(C=c2c3ccccc3n3c2cc(-c2ccccc2)[n+]3C)cc1 was read as COUP-TFII inh 82.1*, NR2E3 ag-1 80.5*, GalR3 antagonist 9.3, NR2E3 ag confirm 92.8*, GAL4-VP16 luc 68.5, Gal4-VP16 ctr 20.6* and COUP-TFII conf 94.2*.
Screening Cc1cc(C(=O)NC2CCCc3c2cnn3-c2ccc(C(C)(C)C)cc2)nn1C (stereo not given) returned COUP-TFII inh 64.0*, CHT allo act inactive, NR2E3 ag-1 101.4*, CHT block inactive, NR2E3 ag-2 -5.0, GalR3 antagonist 97.0*, NR2E3 ag confirm 93.7*, GAL4-VP16 luc 81.5*, GalR3 antag conf 106.2*, CNG parental -0.5, Gal4-VP16 ctr 3.4 and COUP-TFII conf 70.7*.
Cc1ccc(C)c(NC(=O)CCC(=O)NNC(=S)Nc2ccccc2)c1 was read as COUP-TFII inh 12.1, CHT allo act inactive, NR2E3 ag-1 -26.5, CHT block inactive, NR2E3 ag-2 -4.3 and GalR3 antagonist -4.0.
For O=C(CSc1nnc(Cc2ccccc2)o1)N1CCCC1 the results were COUP-TFII inh -7.9, CHT allo act inactive, NR2E3 ag-1 15.0, CHT block inactive, NR2E3 ag-2 -0.6 and GalR3 antagonist -0.1.
For O=C(NCc1ccccc1)N1CCN(c2ccc(F)cc2)CC1 the results were COUP-TFII inh 15.4, CHT allo act inactive, NR2E3 ag-1 -12.9, CHT block inactive, NR2E3 ag-2 0.6 and GalR3 antagonist 0.4.
For Nc1ncnc2c(C3OC(CO)C(O)C3O)scc12 (stereo not given) the results were COUP-TFII inh 67.0*, NR2E3 ag-1 100.3*, GalR3 antagonist 61.4*, NR2E3 ag confirm 97.0*, GAL4-VP16 luc 96.0*, GalR3 antag conf 47.0*, CNG parental 0.0, Gal4-VP16 ctr 22.2* and COUP-TFII conf 22.7.
For CC(C)(C)c1ccc(C(=O)O/N=C(\N)c2ccccc2)cc1 the results were COUP-TFII inh 86.1*, CHT allo act inactive, NR2E3 ag-1 81.2*, CHT block inactive, NR2E3 ag-2 1.8, GalR3 antagonist -10.2, NR2E3 ag confirm 78.5*, GAL4-VP16 luc 73.5*, Gal4-VP16 ctr 66.5* and COUP-TFII conf 90.7*.
Screening NC(=O)c1ccc(N2CCN(S(=O)(=O)c3ccccc3)CC2)c([N+](=O)[O-])c1 returned COUP-TFII inh 53.6*, CHT allo act inactive, NR2E3 ag-1 74.3*, CHT block inactive, NR2E3 ag-2 1.9, GalR3 antagonist 32.5*, NR2E3 ag confirm 87.0*, GAL4-VP16 luc 68.9, GalR3 antag conf 115.6*, CNG parental -1.0, Gal4-VP16 ctr 1.7 and COUP-TFII conf 42.9*.
Screening CC(C)(C)OC(=O)NCCCCCc1cn([C@@H](CO)C(=O)NCCCCCCCCCCC(=O)N2CCN(C(=O)OC(C)(C)C)CC2)nn1 returned COUP-TFII inh 69.4*, CHT allo act inactive, NR2E3 ag-1 66.0, CHT block inactive, NR2E3 ag-2 3.1, GalR3 antagonist 87.8*, NR2E3 ag confirm 83.2*, GAL4-VP16 luc 74.2*, GalR3 antag conf 101.5*, CNG parental 0.4, Gal4-VP16 ctr -5.5 and COUP-TFII conf 79.1*.
Screening CCOC(=O)c1c(-c2ccccc2)csc1NC(=O)CSc1ccccc1 returned COUP-TFII inh 2.6, CHT allo act inactive, NR2E3 ag-1 -19.2, CHT block inactive, NR2E3 ag-2 3.3 and GalR3 antagonist -4.8.
